From PubChem BioAssay
Sampled rows, rich in hits. Any-hit rate of the full collection: about 2.4%.
Measles CPE: protection of cells from measles virus; Measles virus-infected cells, CPE protection, absorbance; protection (pct of control), % at 4 µM; 1.5% of 140,000 active; AID 841; in the data active means protection mostly above about 24%, no sharp cut-off; inactive means mostly below about 26%
Yeast growth inh: reduces growth of yeast BB579 in restrictive medium | inhibition, % at 10 µM | 0.51% of 140,000 active | S. cerevisiae BB579 growth, OD615, 48 h;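 active means inhibition above a set limit, 3 SD over the mean compound inhibition, cut at about 44% in these data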
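Test system: S. cerevisiae DeaD strain BB579 yeast; Medium: restrictive CSMM-D medium; Compound: one dose, 10 µM compound with 0.25% DMSO; Incubation: 4 h cell preincubation, 48 h compound exposure, 30 °C humidified; Signal: OD at 615 nm; Benchmarks: amphotericin B at 10 µg/mL as positive control.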
Yeast lifespan up: extends the lifespan of yeast; S. cerevisiae growth with nicotinamide, OD615; deaD strain in restrictive glucose medium; inhibition of the nicotinamide effect, % at 10 µM; 0.68% of 130,000 active;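 active means inhibition above a set limit, placed 3 SD over the median of all compounds, cut at about 26% in these data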;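 further: 0% = nicotinamide-treated wells and 100% = cells grown without nicotinamide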
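assay system = DeaD-strain S. cerevisiae | buffer or medium = restrictive glucose medium | reagent = 1.5 mM nicotinamide | compound = 10 µM single point, 0.25% DMSO | incubation = 48 h compound exposure at 30 °C, humidified | signal = OD615 measurement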
Arbovirus inh: antivirals against arbovirus infection. inhibition, % at 10 µM. AID 1251. arbovirus infection cell-based antiviral screen. 0.37% of 200,000 active; in the data active means inhibition above about 30%
Rad51 HR inh: Rad51 (human) homologous recombination inhibition | Q06609 | inhibition, % at 10 µM | 0.085% of 200,000 active | hRad51 DNA strand exchange, fluorescence dequenching;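 active means inhibition above 40% at the single screening dose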;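 further: 0% = DMSO control wells and 100% = blanks with heterologous ssDNA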
Target sequence (Q06609 whole entry, looked up): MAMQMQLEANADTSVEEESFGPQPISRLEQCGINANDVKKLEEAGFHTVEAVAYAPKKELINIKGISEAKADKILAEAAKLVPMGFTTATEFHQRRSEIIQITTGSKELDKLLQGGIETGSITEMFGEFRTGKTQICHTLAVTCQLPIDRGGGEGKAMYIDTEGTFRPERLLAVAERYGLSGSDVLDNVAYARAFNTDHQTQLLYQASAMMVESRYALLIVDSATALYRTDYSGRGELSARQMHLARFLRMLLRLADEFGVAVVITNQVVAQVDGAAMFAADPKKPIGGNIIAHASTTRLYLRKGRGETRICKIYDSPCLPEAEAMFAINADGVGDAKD
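Read-out basis: percent inhibition relative to plate controls and blanks / Assay system: human Rad51 nucleoprotein filaments preassembled on unlabelled ssDNA / Timing: filaments 15 min 37 °C, then compound 30 min / Control set: per-plate controls and blanks / Technique: fluorescence dequenching at 485/520 nm / Compound: 10 µM final, single point / Also added: Fluorescein- and BHQ1-tagged 47-mer duplex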
HMGR II inh: inhibitors of class II HMG-CoA reductase from Enterococcus faecalis. 0.41% of 190,000 active. inhibition, % at 10 µM. purified E. faecalis HMGR, NADPH absorbance 340 nm kinetic;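 active means inhibition above a set limit, the median over all tested compounds plus 3 SD, cut at about 9.5% in these data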;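 further: enzyme runs in reverse so mevalonate oxidation gives rising NADPH absorbance; 0% = complete reaction with DMSO and 100% = background rate lacking mevalonate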
Numbers without * were called inactive.

`CCC(C)(C)n1nnnc1C(c1ccc(OC)c(OC)c1)N1CCN(c2ccc(OC)cc2)CC1` (configuration not stated) gave Measles CPE 59*, Yeast growth inh -28, Yeast lifespan up -9, Arbovirus inh 9, Rad51 HR inh 0 and HMGR II inh 0.
For Cc1c(/C=C/C(=O)c2ccccc2)cnn1C the results were Measles CPE 3, Yeast growth inh -8, Yeast lifespan up -18, Arbovirus inh -1, Rad51 HR inh 4 and HMGR II inh -3.
For O=C(CSc1nc(-c2ccccc2)nc2c1Cc1ccccc1O2)Nc1ccc(C(=O)O)cc1 the results were Arbovirus inh 68*, Rad51 HR inh -2 and HMGR II inh 15*.
Nc1ccc(C(=O)OCC(=O)Nc2ccc3c(c2)OCO3)cc1[N+](=O)[O-] was read as Measles CPE 2, Yeast growth inh 98*, Yeast lifespan up -1, Arbovirus inh -10, Rad51 HR inh -1 and HMGR II inh -4.
`COc1cc(NC(=O)Cc2cccs2)ccc1-n1cnnn1` gave Measles CPE 29*, Yeast growth inh -76, Yeast lifespan up -6, Arbovirus inh -6, Rad51 HR inh 4 and HMGR II inh -11.
Screening Cc1cc(NC(=O)CSc2ccc(-c3ccc4c(c3)OCO4)nn2)no1 returned Arbovirus inh -11 and HMGR II inh 0.
For CCCCn1nc2cc(C(=O)NCc3ccccc3)ccc2c1OCC the results were Measles CPE 3, Yeast growth inh -49, Yeast lifespan up -18, Arbovirus inh -2, Rad51 HR inh -3 and HMGR II inh 0.
O=c1c2ccccc2ncn1-c1ccccc1C(F)(F)F was read as Arbovirus inh -3, Rad51 HR inh -5 and HMGR II inh -1.
For Cc1ccc(NS(=O)(=O)c2ccc(OCC(=O)N3CCOCC3)cc2)cc1 the results were Measles CPE 6, Yeast growth inh -46, Yeast lifespan up -3, Arbovirus inh 6, Rad51 HR inh -7 and HMGR II inh -5.
Screening Cc1noc(C(F)(F)F)c1C(=O)NNC(=O)c1ccccc1 returned Rad51 HR inh 17.
For CC1CCc2c(sc3nc(CN4CCOCC4)nc(Sc4ccccc4)c23)C1 (configuration not stated) the results were Measles CPE 19, Yeast growth inh 46*, Yeast lifespan up -7, Arbovirus inh 11, Rad51 HR inh 2 and HMGR II inh -3.
`Cc1cc(C)nc(SCCn2c(N3CCOCC3)nc3c2c(=O)[nH]c(=O)n3C)n1` gave Arbovirus inh 9, Rad51 HR inh 1 and HMGR II inh 12*.
Screening CN1CCN(C2=Cc3ccccc3Sc3cc(F)c(F)cc32)CC1 returned Measles CPE 16, Yeast growth inh 1, Arbovirus inh -35, Rad51 HR inh 0 and HMGR II inh -2.
For CCOc1ccc(CN2CCN(Cc3cc4ccccc4[nH]3)CC2CCO)cc1 (configuration not stated) the results were Arbovirus inh 9, Rad51 HR inh -3 and HMGR II inh 14*.
O=C(NCC(O)c1ccc([N+](=O)[O-])cc1)c1cccc(S(=O)(=O)N2CCCC2)c1 (configuration not stated) was read as Arbovirus inh -3, Rad51 HR inh -78 and HMGR II inh -7.
Screening COCCN(CCOC)c1nc(S(=O)(=O)c2ccc(C)cc2)c(Cl)s1 returned Measles CPE 28*, Yeast growth inh -39, Yeast lifespan up -11, Arbovirus inh -6, Rad51 HR inh -4 and HMGR II inh -2.
Screening NCCc1c(-c2ccccc2)n(-c2ccccc2)c2ccccc12 returned Arbovirus inh -30, Rad51 HR inh -2 and HMGR II inh 1.
`FC(F)(F)c1ccc(Oc2ccc3ccccc3c2Br)nc1` gave Measles CPE 14, Yeast growth inh -37, Yeast lifespan up 1, Arbovirus inh 35*, Rad51 HR inh -8 and HMGR II inh -3.
Screening CCc1cc(-c2[nH]ncc2-c2ccc3c(c2)OCO3)c(O)cc1O returned Measles CPE 84*, Yeast growth inh -8, Arbovirus inh -39, Rad51 HR inh 8 and HMGR II inh -10.
O=C(CCCN1C(=O)/C(=C\c2cccs2)SC1=S)Nc1ccccn1 was read as Arbovirus inh 0, Rad51 HR inh -10 and HMGR II inh 14*.
`COc1cc(C(C[N+](=O)[O-])c2c(-c3ccccc3)cc3ccccn23)cc(OC)c1OC` (configuration not stated) gave Measles CPE 21, Yeast growth inh -53, Yeast lifespan up 78*, Arbovirus inh -33 and HMGR II inh -5.
For CCN(CC)S(=O)(=O)c1ccc(C(=O)OCC(=O)NCCN2C(=O)CSC2=O)cc1 the results were Arbovirus inh 6, Rad51 HR inh 3 and HMGR II inh 2.
For CCCCNC(=O)c1onc(CSc2cccc3ccccc23)c1C(=O)O the results were Measles CPE 15, Yeast growth inh -89, Yeast lifespan up 8, Arbovirus inh 15, Rad51 HR inh -2 and HMGR II inh 0.
CCOc1ccc(NC(=S)NNC(=O)c2ccc(Br)cc2)cc1 was read as Arbovirus inh 15, Rad51 HR inh 5 and HMGR II inh 1.
CN(C(=O)COC(=O)c1ccc(=O)n(Cc2ccccc2)n1)c1ccccc1 was read as Arbovirus inh 3, Rad51 HR inh -101 and HMGR II inh 2.
c1ccc(-c2nc(C3CCCCC3)no2)cc1 was read as Measles CPE 22, Yeast growth inh -54, Yeast lifespan up -19, Arbovirus inh -3, Rad51 HR inh 0 and HMGR II inh -6.
For CC(=O)Oc1ccc2c(c1)O/C(=C\c1ccncc1)C2=O the results were Rad51 HR inh -114.
Screening COc1ccc(Cl)cc1NC(=S)NN1CCOCC1 returned Arbovirus inh -3, Rad51 HR inh 12 and HMGR II inh -2.
CS(=O)(=O)N(CC(=O)Nc1ccc(S(=O)(=O)N2CCOCC2)cc1)c1ccccc1Br was read as Arbovirus inh -3, Rad51 HR inh 9 and HMGR II inh -2.
`CCCC(=O)Nc1sc(C(=O)Nc2cccc(N)c2)c(C)c1C(=O)OC` gave Arbovirus inh -32, Rad51 HR inh 9 and HMGR II inh 17*.
For CS(=O)(=O)Nc1ccc(C(=O)N2CCN(c3ccccc3)CC2)cc1 the results were Measles CPE 42*, Yeast growth inh -16, Yeast lifespan up 6, Arbovirus inh 7, Rad51 HR inh -12 and HMGR II inh -1.
Screening O=S(=O)(/C=C/c1ccccc1)Nc1ccc(F)cc1 returned Arbovirus inh 11, Rad51 HR inh -1 and HMGR II inh -4.
Screening COc1ccccc1C(=O)NCCn1cc(SCC(=O)Nc2cc(C)on2)c2ccccc21 returned Measles CPE 15, Yeast growth inh -27, Arbovirus inh -5, Rad51 HR inh -11 and HMGR II inh 13*.
Screening CC(=O)O/N=C/c1c(N2CCOCC2)n(C)c2ccccc12 returned Measles CPE 7, Yeast growth inh 79*, Yeast lifespan up -10, Arbovirus inh -4, Rad51 HR inh -3 and HMGR II inh -4.
